Results published in ChEMBL document CHEMBL4270654, “Identification of DK419, a potent inhibitor of Wnt/β-catenin signaling and colorectal cancer growth” (Bioorg Med Chem, 2018).
pIC50: −log10 of the molar value. Calls of active or inactive are those of the source. The rule behind the calls is not given here.

Experiments:
[1] = species on record: Homo sapiens; assay: Inhibition of Wnt/beta-catenin signaling pathway in human SW480 cells cytosol lysate harboring APC mutation assessed as reduction in beta-catenin protein expression at 5 uM after 18 hrs by Western blot analysis; type: cell-based
How it was run: (§1)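 CCRC240, HCT116 or SW480 cells were grown to 50–70% confluency and exposed 18 h to 5 μM compound in DMSO. Whole-cell lysates were blotted for c-Myc, cyclin D1 and survivin. Hypotonic cytosolic fractions, syringe-dispersed and centrifuged 120 min, were blotted for β-catenin and Axin2. β-Actin served as loading control.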

[2] = system: Mus musculus; assay: Dose normalized AUC (0 to infinity) in NOD/SCID mouse at 200 mg/kg, po by LC-MS/MS-based non-compartmental extravascular input analysis; type: ADME, organism-based; conditions: in vivo
[3] = system: CCD-841CoN; assay: Stimulation of mitochondrial respiration in human CCD-841-CoN cells assessed as increase in oxygen consumption rate at 1 uM under basal conditions by polarographic analysis
[4] = species on record: Homo sapiens; assay: Inhibition of Wnt/beta-catenin signaling pathway in human CRC240 whole cell lysate assessed as reduction in c-Myc protein expression at 5 uM after 18 hrs by Western blot analysis; how it was run: as §1
[5] = species on record: Homo sapiens; assay: Inhibition of Wnt/beta-catenin signaling pathway in human CRC240 whole cell lysate assessed as reduction in cyclin D1 protein expression at 5 uM after 18 hrs by Western blot analysis; how it was run: as §1
[6] = species on record: Homo sapiens; assay: Inhibition of Wnt/beta-catenin signaling pathway in human HCT116 whole cell lysate harboring beta-catenin mutation assessed as reduction in c-Myc protein expression at 5 uM after 18 hrs by Western blot analysis; how it was run: as §1
[7] = species on record: Homo sapiens; assay: Inhibition of Wnt/beta-catenin signaling pathway in human HCT116 whole cell lysate harboring beta-catenin mutation assessed as reduction in survivin protein expression at 5 uM after 18 hrs by Western blot analysis; how it was run: as §1
[8] = Inhibition of Wnt3A-stimulated Wnt/beta-catenin pathway in HEK293 cells transfected with p8xTOPFlash, Renilla luciferase plasmid pRL-TK and pLKO.1 after 6 hrs by Dual topflash luciferase reporter assay; type: cell-based; conditions: Homo sapiens, HEK293, 6 h
How it was run: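 HEK293 cells stably carrying p8xTOPFlash, pRL-TK and pLKO.1 were grown overnight to confluence in MEM/10% FBS with 1 μg/ml puromycin. Wnt-3A conditioned medium (from L Wnt-3A cells) containing compound (0.04–10 μM) or DMSO was added for 6 h. Dual-luciferase was read, with the Wnt3A+DMSO signal set as 100%.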

[9] = system: HT-29; assay: Antiproliferative activity against human HT-29 cells after 72 hrs by colorimetric MTS assay; type: functional, cell-based; conditions: HT-29, 72 h
How it was run: (§2)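 Cells plated at 5000 per well in their own media (Leibovitz's for SW948; McCoy's 5A for HT-29/HCT116; MEM for SW480; RPMI for CRC240/DLD-1) with 10% FBS. Exposed 72 h to compound, 0.001–10 μM or 0.04–10 μM, then colorimetric MTS read-out. […] CRC240 is a patient-derived xenograft line.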

[10] = species on record: Homo sapiens; assay: Inhibition of Wnt/beta-catenin signaling pathway in human SW480 cells cytosol lysate harboring APC mutation assessed as reduction in Axin2 protein expression at 5 uM after 18 hrs by Western blot analysis; type: cell-based; how it was run: as §1
[11] = AUC (0 to 24 hrs) in NOD/SCID mouse at 200 mg/kg, po by LC-MS/MS-based non-compartmental extravascular input analysis; type: ADME, organism-based; design: time < 24 hr, dose 200 mg/kg, route oral; conditions: in vivo
[12] = AUC (0 to infinity) in NOD/SCID mouse at 200 mg/kg, po by LC-MS/MS-based non-compartmental extravascular input analysis; type: ADME, organism-based; design: dose 200 mg/kg, time infinity, route oral; conditions: in vivo
[13] = species on record: Homo sapiens; assay: Inhibition of Wnt/beta-catenin signaling pathway in human SW480 whole cell lysate harboring APC mutation assessed as reduction in c-Myc protein expression at 5 uM after 18 hrs by Western blot analysis; how it was run: as §1
[14] = species on record: Homo sapiens; assay: Inhibition of Wnt/beta-catenin signaling pathway in human CRC240 cells cytosol lysate assessed as reduction in beta-catenin protein expression at 5 uM after 18 hrs by Western blot analysis; type: cell-based; how it was run: as §1
[15] = system: Mus musculus; assay: Apparent volume of distribution in NOD/SCID mouse at 200 mg/kg, po by LC-MS/MS-based non-compartmental extravascular input analysis; type: ADME, organism-based; conditions: in vivo
[16] = system: SW948; assay: Antiproliferative activity against human SW948 cells after 72 hrs by colorimetric MTS assay; type: functional, cell-based; conditions: SW948, 72 h; how it was run: as §2
[17] = target: AMP-activated protein kinase, AMPK (Homo sapiens) (UniProt P54646+O43741+P54619+Q9UGJ0+Q9Y478+Q13131+Q9UGI9); assay: Induction of AMPK phosphorylation in human CCD-841-CoN cells at 0.1 to 10 uM after 2 hrs by Western blot analysis; type: cell-based
How it was run: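 Colonic epithelial CCD841Co cells were seeded at 0.27 million per well on poly-D-lysine-coated wells and attached overnight. Medium was then switched to glucose-free DMEM with 2 mM pyruvate and 2 mM glutamine containing compound or DMSO. Whole-cell lysates were immunoblotted for phospho-Thr172 AMPK and total AMPK, with β-actin as loading control. Methods give 30 min exposure; legend gives 2 h.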

[18] = species on record: Homo sapiens; assay: Inhibition of Wnt/beta-catenin signaling pathway in human HCT116 cells cytosol lysate harboring beta-catenin mutation assessed as reduction in beta-catenin protein expression at 5 uM after 18 hrs by Western blot analysis; type: cell-based; how it was run: as §1
[19] = system: DLD-1; assay: Antiproliferative activity against human DLD1 cells after 72 hrs by colorimetric MTS assay; type: functional, cell-based; conditions: DLD-1, 72 h; how it was run: as §2
[20] = species on record: Homo sapiens; assay: Inhibition of Wnt/beta-catenin signaling pathway in human HCT116 whole cell lysate harboring beta-catenin mutation assessed as reduction in cyclin D1 protein expression at 5 uM after 18 hrs by Western blot analysis; how it was run: as §1
[21] = system: Mus musculus; assay: Toxicity in NOD/SCID mouse xenografted with human CRC240 cells assessed as change in body weight at 72 mg/kg, po administered 11 days and measured on day 4, 8 during compound dosing and day 11 post last dose; type: organism-based; conditions: in vivo, 264 h
How it was run: (§3)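 Minced CRC240 PDX tissue (150 mg/ml in PBS, 200 μl) implanted in flanks of NOD/SCID mice. At about 100 mm3 tumours, mice randomized and dosed orally once daily for 11 days. Vehicle: 10% 1-methyl-2-pyrrolidinone/90% PEG300, with dosing suspensions or solutions at […] or 0.2 mg/ml. Tumour size and body weight recorded on days 0, 4, 8 and 11. n = 3, two-tailed t-test versus vehicle.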

[22] = species on record: Homo sapiens; assay: Inhibition of Wnt/beta-catenin signaling pathway in human SW480 whole cell lysate harboring APC mutation assessed as reduction in cyclin D1 protein expression at 5 uM after 18 hrs by Western blot analysis; how it was run: as §1
[23] = species on record: Homo sapiens; assay: Inhibition of Wnt/beta-catenin signaling pathway in human SW480 whole cell lysate harboring APC mutation assessed as reduction in survivin protein expression at 5 uM after 18 hrs by Western blot analysis; how it was run: as §1
[24] = species on record: Homo sapiens; assay: Inhibition of Wnt/beta-catenin signaling pathway in human CRC240 whole cell lysate assessed as reduction in survivin protein expression at 5 uM after 18 hrs by Western blot analysis; how it was run: as §1
[25] = system: HCT-116; assay: Antiproliferative activity against human HCT116 cells after 72 hrs by colorimetric MTS assay; type: functional, cell-based; conditions: HCT-116, 72 h; how it was run: as §2
[26] = target: Frizzled-1 (Homo sapiens) (UniProt Q9UP38); assay: Induction of GFP-tagged Fzd1 (unknown origin) internalization expressed in human U2OS cells at 12.5 after 6 hrs by confocal microscopic method; type: functional, cell-based
How it was run: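 U2OS cells stably expressing Fzd1-GFP were grown 24 h in confocal dishes and then treated 6 h at 37 °C with 12.5 μM compound, DMSO as control. Cells were fixed in 4% paraformaldehyde and imaged by confocal microscopy (488 nm excitation). Internalization was scored as intracellular green punctate vesicles.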

[27] = species on record: Homo sapiens; assay: Inhibition of Wnt/beta-catenin signaling pathway in human CRC240 cells cytosol lysate assessed as reduction in Axin2 protein expression at 5 uM after 18 hrs by Western blot analysis; type: cell-based; how it was run: as §1
[28] = Antiproliferative activity against human CRC240 cells after 72 hrs by colorimetric MTS assay; type: functional, cell-based; how it was run: as §2
[29] = system: Homo sapiens; assay: Antitumor activity against human CRC240 cells xenografted in NOD/SCID mouse at 72 mg/kg, po administered 11 days and measured on day 4, 8 during compound dosing and day 11 post last dose; type: functional, organism-based; how it was run: as §3
[30] = MRT in NOD/SCID mouse at 200 mg/kg, po by LC-MS/MS-based non-compartmental extravascular input analysis; type: ADME, organism-based; conditions: in vivo
[31] = species on record: Homo sapiens; assay: Inhibition of Wnt/beta-catenin signaling pathway in human HCT116 cells cytosol lysate harboring beta-catenin mutation assessed as reduction in Axin2 protein expression at 5 uM after 18 hrs by Western blot analysis; type: cell-based; how it was run: as §1
[32] = system: SW480; assay: Antiproliferative activity against human SW480 cells after 72 hrs by colorimetric MTS assay; type: functional, cell-based; conditions: SW480, 72 h; how it was run: as §2
[33] = system: CCD-841CoN; assay: Stimulation of mitochondrial respiration in human CCD-841-CoN cells assessed as increase in oxygen consumption rate at 1 uM in presence of rotenone and […] antimycin A by polarographic analysis; type: functional, cell-based
How it was run: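 CCD841Co cells were plated at 8000 per well and attached overnight. OCR was measured on a Seahorse XFp analyzer under basal conditions after 1 μM compound or DMSO was added. This was followed by 1 μM oligomycin, 1 μM FCCP, then 0.5 μM rotenone plus antimycin A (Mito Stress Test). Data given as mean ± SD, n = 2.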

Chain of Frizzled-1 (Homo sapiens) (Q9UP38 70-647 limits assumed): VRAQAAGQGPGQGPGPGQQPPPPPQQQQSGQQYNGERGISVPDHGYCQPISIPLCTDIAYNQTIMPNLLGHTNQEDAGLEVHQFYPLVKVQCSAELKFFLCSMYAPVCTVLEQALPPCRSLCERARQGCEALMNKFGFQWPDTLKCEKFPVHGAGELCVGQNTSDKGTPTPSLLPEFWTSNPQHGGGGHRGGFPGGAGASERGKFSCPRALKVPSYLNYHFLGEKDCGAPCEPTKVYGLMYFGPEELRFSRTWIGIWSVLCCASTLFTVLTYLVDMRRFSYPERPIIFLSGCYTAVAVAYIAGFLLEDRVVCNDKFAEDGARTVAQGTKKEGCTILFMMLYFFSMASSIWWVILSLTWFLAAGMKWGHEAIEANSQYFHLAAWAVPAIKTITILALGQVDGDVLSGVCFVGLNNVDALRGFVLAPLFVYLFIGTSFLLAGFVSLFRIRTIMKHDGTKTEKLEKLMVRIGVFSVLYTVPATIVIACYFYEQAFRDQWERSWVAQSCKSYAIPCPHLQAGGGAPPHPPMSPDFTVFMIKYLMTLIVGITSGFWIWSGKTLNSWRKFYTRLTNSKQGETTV

In the case of `O=C(Nc1ccc([N+](=O)[O-])cc1Cl)c1cc(Cl)ccc1O` [NICLOSAMIDE], the inhibition [1] was “Active”, the AUC/dose [2] was 0.005 µg·h/mL and the Activity [3] was “Active”. The inhibition [4] was “Active”, the inhibition [5] was “Active” and the inhibition [6] was “Active”. For the same molecule, the inhibition [7] was “Active”, the pIC50 [8] was 6.35 and the pIC50 [9] was 6.89. For the same molecule, the inhibition [10] was “Active”, the AUC(0-t) at 24 h [11] was 1010 ng·h/mL and the AUC(0-inf) [12] was 1020 ng·h/mL. For the same molecule, the inhibition [13] was “Active”, the inhibition [14] was “Active” and the Vz [15] was 0.9 L/kg. The pIC50 [16] was 6.96, the Activity [17] was “Active” and the inhibition [18] was “Active”. The pIC50 [19] was 5.62, the inhibition [20] was “Active” and the Activity [21] was “Non-Toxic”. For the same molecule, the inhibition [22] was “Active”, the inhibition [23] was “Active” and the inhibition [24] was “Active”. For the same molecule, the pIC50 [25] was 6.39, the Activity [26] was “Active” and the inhibition [27] was “Active”. The pIC50 [28] was 6.05, the Activity [29] was “Active” and the MRT [30] was 6.8 h. For the same molecule, the inhibition [31] was “Active”, the pIC50 [32] was 6.01 and the Activity [33] was “inactive”.
